Experimental data as given in ChEMBL document CHEMBL1147111, “In vitro and in vivo activities of synthetic trioxolanes against major human schistosome species” (Antimicrob Agents Chemother, 2007).
Active and inactive are the calls of the source. The calls are words filed in the database; no cut-off is given here.

What was measured:
[1] = tested on: Schistosoma mansoni; experiment: Antischistosomal activity against NMRI mouse juvenile Schistosoma mansoni infection model assessed as reduction of total worm burden at 200 mg/kg, po after 28 days; format: functional; design: scale not given: the % may be the effect or the level left
Summary of the method: (§1)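 Juvenile-infection model: mice carrying Liberian-strain S. mansoni got one oral dose at day 21 postinfection, as a suspension in 7% Tween 80/3% ethanol. There were 3–5 per group, plus untreated controls. Necropsy by exsanguination followed 28 days after treatment. Liver and mesenteric-vein worms were collected, sexed and counted. Total and female burden reductions were calculated versus controls, with Kruskal-Wallis testing.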

[2] = tested on: Schistosoma mansoni; experiment: Antischistosomal activity against NMRI mouse juvenile Schistosoma mansoni infection model assessed as number of cured mouse at 200 mg/kg, po after 28 days; format: functional, organism-based; design: dose 200 mg/kg; summary of the method: as §1
[3] = tested on: Schistosoma mansoni; experiment: Antischistosomal activity against NMRI mouse juvenile Schistosoma mansoni infection model assessed as reduction of female worm burden at 200 mg/kg, po after 28 days; format: functional; design: scale not given: the % may be the effect or the level left; summary of the method: as §1
[4] = tested on: Schistosoma japonicum; experiment: Antischistosomal activity against Syrian golden hamster adult Schistosoma japonicum infection model assessed as reduction of female worm burden at 200 mg/kg, po; format: functional; design: scale not given: the % may be the effect or the level left
Summary of the method: (§2)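 Hamsters received 100 S. japonicum (Anhui strain) cercariae through shaved abdominal skin. At 35 days postinfection, they were given a single 200 mg/kg oral dose in Tween 80/ethanol suspension, with untreated controls. Animals were killed by bleeding, and worms were recovered by perfusion of hepatic and portomesenteric veins. Worms were sexed and counted, and reductions were computed against controls (Kruskal-Wallis).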

[5] = tested on: Schistosoma mansoni; experiment: Antischistosomal activity against Schistosoma mansoni assessed as worm death at 20 ug/ml after 24 hrs; format: functional, organism-based
Summary of the method: (§3)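 Adult S. mansoni (Liberian strain, 49-day-old) were held two males and two females per well, in duplicate, in Hanks' balanced salt solution with 20% calf serum, 300 IU/ml penicillin and 300 μg/ml streptomycin. Drug was given at 20 μg/ml final from a 1 mg/ml stock in 60% DMSO; solvent control was 1.2% DMSO. Incubation was at 37°C in 5% CO2. Worms were scored under a dissecting microscope at 24, 48 and 72 h for death, motor activity and tegument.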

[6] = tested on: Schistosoma mansoni; experiment: Antischistosomal activity against Syrian golden hamster adult Schistosoma mansoni infection model assessed as reduction of female worm burden at 50 mg/kg, po after 28 days; format: functional; design: scale not given: the % may be the effect or the level left
Summary of the method: (§4)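 Hamsters infected with Liberian-strain S. mansoni were treated once orally at 21 days (juvenile lines) or 49 days (adult lines) postinfection. Doses were 50, 100 or 200 mg/kg, in 7% Tween 80/3% ethanol suspension. Groups had 3–4 animals, with untreated controls. After 28 days, animals were bled out. Worms from liver and mesenteric veins were sexed and counted, and cures and burden reductions versus controls were recorded (Kruskal-Wallis).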

[7] = tested on: Schistosoma mansoni; experiment: Antischistosomal activity against Syrian golden hamster juvenile Schistosoma mansoni infection model assessed as number of cured mouse at 100 mg/kg, po after 28 days; format: functional, organism-based; design: dose 100 mg/kg; summary of the method: as §4
[8] = tested on: Schistosoma mansoni; experiment: Antischistosomal activity against Syrian golden hamster adult Schistosoma mansoni infection model assessed as number of cured mouse at 50 mg/kg, po after 28 days; format: functional, organism-based; design: dose 50 mg/kg; summary of the method: as §4
[9] = tested on: Schistosoma mansoni; experiment: Antischistosomal activity against Syrian golden hamster adult Schistosoma mansoni infection model assessed as reduction of total worm burden at 100 mg/kg, po after 28 days; format: functional; design: scale not given: the % may be the effect or the level left; summary of the method: as §4
[10] = tested on: Schistosoma japonicum; experiment: Antischistosomal activity against Syrian golden hamster adult Schistosoma japonicum infection model assessed as reduction of total worm burden at 200 mg/kg, po; format: functional; design: scale not given: the % may be the effect or the level left; summary of the method: as §2
[11] = tested on: Schistosoma mansoni; experiment: Antischistosomal activity against Syrian golden hamster adult Schistosoma mansoni infection model assessed as number of cured mouse at 100 mg/kg, po after 28 days; format: functional, organism-based; design: dose 100 mg/kg; summary of the method: as §4
[12] = tested on: Schistosoma mansoni; experiment: Tegumental alteration in Schistosoma mansoni at 20 ug/ml after 72 hrs; format: functional, organism-based; summary of the method: as §3
[13] = tested on: Schistosoma mansoni; experiment: Antischistosomal activity against Syrian golden hamster juvenile Schistosoma mansoni infection model assessed as number of cured mouse at 50 mg/kg, po after 28 days; format: functional, organism-based; design: dose 50 mg/kg; summary of the method: as §4
[14] = tested on: Schistosoma mansoni; experiment: Antischistosomal activity against Syrian golden hamster adult Schistosoma mansoni infection model assessed as reduction of total worm burden at 200 mg/kg, po after 28 days; format: functional; design: scale not given: the % may be the effect or the level left; summary of the method: as §4
[15] = tested on: Schistosoma japonicum; experiment: Antischistosomal activity against New Zealand rabbit adult Schistosoma japonicum infection model assessed as reduction of total worm burden at 15 mg/kg, po; format: functional; design: scale not given: the % may be the effect or the level left
Summary of the method: (§5)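 Rabbits were infected percutaneously with 200 S. japonicum (Anhui strain) cercariae via shaved abdominal skin. A single 15 mg/kg oral dose in Tween 80/ethanol suspension was given 35 days postinfection, with untreated controls. After sacrifice by blood letting, worms were perfused from hepatic and portomesenteric veins, sexed and counted. Cures and burden reductions were determined versus controls (Kruskal-Wallis).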

[16] = tested on: Schistosoma japonicum; experiment: Antischistosomal activity against New Zealand rabbit adult Schistosoma japonicum infection model assessed as reduction of female worm burden at 15 mg/kg, po; format: functional; design: scale not given: the % may be the effect or the level left; summary of the method: as §5
[17] = tested on: Schistosoma mansoni; experiment: Antischistosomal activity against Syrian golden hamster juvenile Schistosoma mansoni infection model assessed as reduction of total worm burden at 100 mg/kg, po after 28 days; format: functional; design: scale not given: the % may be the effect or the level left; summary of the method: as §4
[18] = tested on: Schistosoma mansoni; experiment: Antischistosomal activity against Syrian golden hamster juvenile Schistosoma mansoni infection model assessed as number of cured mouse at 200 mg/kg, po after 28 days; format: functional, organism-based; design: dose 200 mg/kg; summary of the method: as §4
[19] = tested on: Schistosoma mansoni; experiment: Antischistosomal activity against Syrian golden hamster juvenile Schistosoma mansoni infection model assessed as reduction of total worm burden at 50 mg/kg, po after 28 days; format: functional; design: scale not given: the % may be the effect or the level left; summary of the method: as §4
[20] = tested on: Schistosoma mansoni; experiment: Antischistosomal activity against Syrian golden hamster juvenile Schistosoma mansoni infection model assessed as reduction of female worm burden at 50 mg/kg, po after 28 days; format: functional; design: scale not given: the % may be the effect or the level left; summary of the method: as §4
[21] = tested on: Schistosoma mansoni; experiment: Antischistosomal activity against Syrian golden hamster adult Schistosoma mansoni infection model assessed as reduction of total worm burden at 50 mg/kg, po after 28 days; format: functional; design: scale not given: the % may be the effect or the level left; summary of the method: as §4
[22] = tested on: Schistosoma mansoni; experiment: Antischistosomal activity against Schistosoma mansoni assessed as worm death at 20 ug/ml after 48 hrs; format: functional, organism-based; summary of the method: as §3
[23] = tested on: Schistosoma mansoni; experiment: Antischistosomal activity against Syrian golden hamster juvenile Schistosoma mansoni infection model assessed as reduction of female worm burden at 200 mg/kg, po after 28 days; format: functional; design: scale not given: the % may be the effect or the level left; summary of the method: as §4
[24] = tested on: Schistosoma mansoni; experiment: Antischistosomal activity against Schistosoma mansoni assessed as worm death at 20 ug/ml after 72 hrs; format: functional, organism-based; summary of the method: as §3
[25] = tested on: Schistosoma mansoni; experiment: Antischistosomal activity against NMRI mouse adult Schistosoma mansoni infection model assessed as number of cured mouse at 400 mg/kg, po after 28 days; format: functional, organism-based; design: dose 400 mg/kg
Summary of the method: (§6)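 Mice with a Liberian-strain S. mansoni infection were dosed at 49 days postinfection with a single oral dose of compound suspended in 7% Tween 80/3% ethanol. Groups held 3–5 animals, with untreated controls. At 28 days posttreatment, animals were killed by bleeding. Worms in liver and mesenteric veins were removed, sexed and counted. Reductions were calculated against controls and tested by Kruskal-Wallis.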

[26] = tested on: Schistosoma mansoni; experiment: Antischistosomal activity against NMRI mouse adult Schistosoma mansoni infection model assessed as reduction of female worm burden at 400 mg/kg, po after 28 days; format: functional; design: scale not given: the % may be the effect or the level left; summary of the method: as §6
[27] = tested on: Schistosoma mansoni; experiment: Tegumental alteration in Schistosoma mansoni at 20 ug/ml after 24 hrs; format: functional, organism-based; summary of the method: as §3
[28] = tested on: Schistosoma mansoni; experiment: Reduction of motor activity of Schistosoma mansoni at 20 ug/ml after 24 hrs; format: functional, organism-based; summary of the method: as §3
[29] = tested on: Schistosoma mansoni; experiment: Reduction of motor activity of Schistosoma mansoni at 20 ug/ml after 48 hrs; format: functional, organism-based; summary of the method: as §3
[30] = tested on: Schistosoma japonicum; experiment: Antischistosomal activity against New Zealand rabbit adult Schistosoma japonicum infection model assessed as number of […] mg/kg, po; format: functional, organism-based; design: dose 15 mg/kg; summary of the method: as §5
[31] = tested on: Schistosoma mansoni; experiment: Antischistosomal activity against Syrian golden hamster adult Schistosoma mansoni infection model assessed as reduction of female worm burden at 200 mg/kg, po after 28 days; format: functional; design: scale not given: the % may be the effect or the level left; summary of the method: as §4
[32] = tested on: Schistosoma mansoni; experiment: Antischistosomal activity against Syrian golden hamster juvenile Schistosoma mansoni infection model assessed as reduction of female worm burden at 100 mg/kg, po after 28 days; format: functional; design: scale not given: the % may be the effect or the level left; summary of the method: as §4
[33] = tested on: Schistosoma mansoni; experiment: Antischistosomal activity against NMRI mouse adult Schistosoma mansoni infection model assessed as reduction of total worm burden at 400 mg/kg, po after 28 days; format: functional; design: scale not given: the % may be the effect or the level left; summary of the method: as §6
[34] = tested on: Schistosoma mansoni; experiment: Antischistosomal activity against Syrian golden hamster adult Schistosoma mansoni infection model assessed as reduction of female worm burden at 100 mg/kg, po after 28 days; format: functional; design: scale not given: the % may be the effect or the level left; summary of the method: as §4
[35] = tested on: Schistosoma mansoni; experiment: Antischistosomal activity against Syrian golden hamster juvenile Schistosoma mansoni infection model assessed as reduction of total worm burden at 200 mg/kg, po after 28 days; format: functional; design: scale not given: the % may be the effect or the level left; summary of the method: as §4
[36] = tested on: Schistosoma mansoni; experiment: Tegumental alteration in Schistosoma mansoni at 20 ug/ml after 48 hrs; format: functional, organism-based; summary of the method: as §3
[37] = tested on: Schistosoma mansoni; experiment: Reduction of motor activity of Schistosoma mansoni at 20 ug/ml after 72 hrs; format: functional, organism-based; summary of the method: as §3
[38] = tested on: Schistosoma mansoni; experiment: Antischistosomal activity against Syrian golden hamster adult Schistosoma mansoni infection model assessed as number of cured mouse at 200 mg/kg, po after 28 days; format: functional, organism-based; design: dose 200 mg/kg; summary of the method: as §4

For `C1CCC2(CC1)COC1(OO2)C2CC3CC(C2)CC1C3` (stereo not drawn), the Activity [1] was 5.4%, the Activity [2] was “inactive” and the Activity [3] was 3.9%.

`C1CCC2(CC1)COC1(O2)C2CC3CC(C2)CC1C3` (stereo not drawn) was tested, and the Activity [1] was 0%, the Activity [2] was “inactive” and the Activity [3] was 0%.

In the case of `C1CCC2(CC1)COC1(CCCCC1)OO2`, the Activity [1] is reported as 0%, the Activity [2] is reported as “inactive” and the Activity [3] is reported as 0%.

With `O=C(O)C[C@H]1CC[C@]2(CC1)OO[C@]1(O2)C2CC3CC(C2)CC1C3` the Activity [4] was 100%, the Activity [5] was “inactive” and the Activity [6] was 38.9%. For the same compound, the Activity [7] was “inactive”, the Activity [8] was “inactive” and the Activity [9] was 69.2%. The Activity [10] was 94.2%, the Activity [11] was “inactive” and the Activity [12] was “inactive”. The Activity [13] was “inactive”, the Activity [14] was 85% and the Activity [1] was 82%. The Activity [15] was 40.7%, the Activity [16] was 42.3% and the Activity [17] was 83%. For the same compound, the Activity [18] was “inactive”, the Activity [19] was 73.4% and the Activity [20] was 67%. For the same compound, the Activity [21] was 46.1%, the Activity [22] was “inactive” and the Activity [23] was 75.1%. The Activity [24] was “inactive”, the Activity [25] was “inactive” and the Activity [26] was 0%. The Activity [27] was “inactive”, the Activity [2] was “inactive” and the Activity [28] was “inactive”. For the same compound, the Activity [29] was “inactive”, the Activity [30] was “inactive” and the Activity [31] was 93.2%. It also gave an Activity [32] of 78.3%, an Activity [33] of 0% and an Activity [34] of 79.6%. For the same compound, the Activity [35] was 80.2%, the Activity [36] was “inactive” and the Activity [3] was 87.3%. For the same compound, the Activity [37] was “inactive” and the Activity [38] was “inactive”.

For `C1CCC2(CC1)OOC1(O2)C2CC3CC(C2)CC1C3` (stereo not drawn), the Activity [1] was 82%, the Activity [25] was “inactive” and the Activity [26] was 29.3%. For the same compound, the Activity [2] was “inactive”, the Activity [33] was 29.1% and the Activity [3] was 79.2%.
